Here are results for 11 molecules from ChEMBL document CHEMBL4196136, “Chemical Constituents of Thai Citrus hystrix and Their Antiausterity Activity against the PANC-1 Human Pancreatic Cancer Cell Line” (J Nat Prod, 2018).

Active and inactive are the calls of the source. The rule behind the calls is not given here. Where only a bound is given, the exact number is not on record here.

Data set [1] has as its system PANC-1. Put plainly: Antiausteritic activity against human PANC1 cells in nutrient-deprived medium measured after 24 hrs by WST8 assay. In kind it is functional. An outline of the steps:
(§1)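 Cells kept in DMEM with 10% FBS at 37 °C, 5% CO2. Seeded at 1.5 × 10^4 cells/well in DMEM for 24 h, washed twice with PBS, then exposed 24 h to serially diluted samples in DMEM or nutrient-deprived medium (NDM). Viability by WST-8 (3 h, A450) from three-well means. PC50 is the concentration killing 50% of cells in NDM without toxicity in DMEM.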

Data set [2] concerns MIA PaCa-2. Put plainly: Antiausteritic activity against human MIAPaCa2 cells in nutrient-deprived medium measured after 24 hrs by WST8 assay. In kind it is functional. An outline of the steps:
as §1

The subject of data set [3] is PSN1. Put plainly: Antiausteritic activity against human PSN1 cells in nutrient-deprived medium measured after 24 hrs by WST8 assay. In kind it is functional. An outline of the steps: as §1
The subject of data set [4] is PANC-1. Put plainly: Cytotoxicity against human PANC1 cells in DMEM measured after 24 hrs by WST8 assay. In kind it is cell-based. The settings on record: panc-1, 24 h. An outline of the steps: as §1
(In general: Formazan colour is commonly taken as a measure of viable cells.)

The test system of data set [5] is MIA PaCa-2. Description: Cytotoxicity against human MIAPaCa2 cells in DMEM measured after 24 hrs by WST8 assay. In kind it is cell-based. The settings on record: mia paca-2, 24 h. An outline of the steps: as §1
For data set [6], the system named is PSN1. Description: Cytotoxicity against human PSN1 cells in DMEM measured after 24 hrs by WST8 assay. In kind it is cell-based. The conditions noted are these: psn1, 24 h. An outline of the steps:
as §1

The subject of data set [7] is PANC-1. Description: Antiausteritic activity against human PANC1 cells in nutrient deprived medium assessed as induction of morphological changes at 6.25 to 25 uM after 24 hrs by ethidium bromide/acridine orange staining based microscopic method. In kind it is functional, cell-based. An outline of the steps:
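PANC-1 (2 × 10^5) seeded in 30 mm dishes overnight, washed twice with PBS, treated in NDM for 24 h in humidified CO2 incubator. Acridine orange/ethidium bromide double stain, 15 min in the dark. Fluorescence (red/green) and phase-contrast imaging at 20× objective.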

For data set [8], the system named is PANC-1. Description: Antiausteritic activity against human PANC1 cells in nutrient deprived medium assessed as cell death at 25 uM after 24 hrs by ethidium bromide/acridine orange staining based microscopic method relative to control. In kind it is functional. An outline of the steps: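 PANC-1 cells seeded at 2 × 10^5 per 30 mm dish, attached overnight, PBS-washed twice, then exposed to compound in nutrient-deprived medium (NDM) for 24 h in humidified CO2 incubator. Acridine orange/ethidium bromide double stain added 15 min in dark; fluorescence (red/green) and phase-contrast images taken at 20× objective; red-fluorescing, morphologically altered cells scored as dead.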

Data set [9] concerns PANC-1. Put plainly: Antiausteritic activity against human PANC1 cells in nutrient deprived medium assessed as cell shrinkage at 10 uM measured every 10 mins […] by phase contrast microscopic method. In kind it is functional, cell-based. An outline of the steps:
(§2)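 PANC-1 (2 × 10^5) attached overnight in complete medium, washed twice with PBS, treated with 10 μM in NDM. Held in a stage-top incubator at 37 °C, 5% CO2. Phase-contrast images taken every 10 min for 24 h.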

Data set [10] relates to PANC-1. Description: Antiausteritic activity against human PANC1 cells in nutrient deprived medium assessed as plasma blebbing at 10 uM measured every 10 mins […] by phase contrast microscopic method. The data set is classed as functional, cell-based. An outline of the steps: as §2
Data set [11] concerns PANC-1. Description: Antiausteritic activity against human PANC1 cells in nutrient deprived medium assessed as cell death at 10 uM measured every 10 mins for 24 hrs by phase contrast microscopic method. In kind it is functional, cell-based. An outline of the steps:
as §2

Data set [12] deals with PANC-1. Put plainly: Antimigratory activity in human PANC1 cells in DMEM assessed as cell migration at 10 uM after 24 hrs by wound healing assay (reference value: 95%). In kind it is functional.
For data set [13], the system named is PANC-1. Description: Inhibition of colony formation in human PANC1 cells in DMEM at 12.5 uM after 10 days by crystal violet staining based assay. In kind it is functional, cell-based. An outline of the steps: (§3)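 PANC-1 at 500 cells/well in DMEM, attached 24 h at 37 °C, 5% CO2. Treated with 12.5 or 25 μM in DMEM and grown 10 days. Cells washed with PBS, fixed with 4% formaldehyde, stained 15 min with crystal violet. Colony area measured; three replicates.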

Data set [14] relates to PANC-1. Description: Inhibition of colony formation in human PANC1 cells in DMEM at 25 uM after 10 days by crystal violet staining based assay relative to control. In kind it is functional. The conditions noted are these: PANC-1, 240 h. An outline of the steps: as §3
In data set [15] the test system is PANC-1. Put plainly: Reduction in total AKT expression in human PANC1 cells in nutrient deprived medium at up to 5 uM measured within 6 hrs by Western blot analysis. In kind it is functional, cell-based. An outline of the steps: (§4)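 PANC-1 cells treated in nutrient-deprived medium. Proteins resolved by SDS-PAGE and transferred to PVDF. Membranes blocked, washed in PBS with 0.1% Tween 20, and incubated overnight with primary antibodies against p-Akt, Akt, p-mTOR and mTOR. GAPDH served as loading control.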
(Immunoblotting shows a protein as a band on a membrane.)

For data set [16], the species on record is Homo sapiens. Description: Inhibition of AKT/mTOR signaling in human PANC1 cells in nutrient deprived medium assessed as effect on mTOR phosphorylation up to 5 uM measured within 6 hrs by Western blot analysis. In kind it is cell-based. An outline of the steps:
as §4

In data set [17] the test system is PANC-1. Description: Antiausteritic activity against human PANC1 cells in nutrient deprived medium assessed as disintegration of cell organelles at 10 uM measured every 10 mins for 24 hrs by phase contrast microscopic method. In kind it is functional, cell-based. An outline of the steps: as §2

In the case of `C/C(=C\COc1c2ccoc2cc2oc(=O)ccc12)CC[C@@H](O)C(C)(C)O`, the PC50 in data set [1] was 76.5 µM; in [2], 49.4 µM; in [3], 76.1 µM. For the same molecule, the Activity entry in data set [4], in data set [5] and in data set [6] was “Non-Toxic” each time.

Take `COC(C)(C)[C@H](O)COc1c2ccoc2cc2oc(=O)ccc12`: the PC50 was determined as 89.6 µM in data set [1], 87 µM in data set [2] and 89.7 µM in data set [3]. Besides, the Activity entry in data set [4], in data set [5] and in data set [6] was “Non-Toxic” throughout.

Regarding `COC(C)(C)[C@H](O)CC/C(C)=C/COc1c2ccoc2cc2oc(=O)ccc12`, the values for the PC50 in [1], in data set [2] and in data set [3] were 37.8 µM, 37.1 µM and 37.8 µM, respectively. Further, the Activity entry in data set [4], in data set [5] and in data set [6] was “Non-Toxic” throughout.

For `C=C(C)[C@@H](O)COc1c2ccoc2cc2oc(=O)ccc12`, the PC50 is 86.6 µM in [1], over 100 µM in data set [2] and over 100 µM in data set [3]. The Activity result in data set [4], in [5] and in [6] was “Non-Toxic” in each case.

On to `CO[C@@H](COc1c2ccoc2cc2oc(=O)ccc12)C(C)(C)O`, for which the figures for the PC50 in [1], in [2] and in data set [3] were 18.8 µM, 51.1 µM and 40.6 µM, respectively. Besides, the Activity result in [4], in data set [5] and in [6] was “Non-Toxic” each time.

Regarding `COc1cc(C[C@H]2C(=O)OC[C@@H]2Cc2ccc(OC)c(OC)c2)ccc1O` [ARCTIGENIN], the PC50 came to 0.7 µM in data set [1], 1.9 µM in [2] and 0.7 µM in data set [3].

As a reminder, the inhibition is the drop in the measured response relative to a control, in per cent. Turning to `CC(C)=CCC/C(C)=C/COc1c2ccoc2cc2oc(=O)ccc12` [BERGAMOTTIN], the Activity entry in [1] was “Dose-dependent effect”; in [2], “Dose-dependent effect”; in data set [3], “Dose-dependent effect”; in data set [4] it was “Non-Toxic”; in data set [5] it was “Non-Toxic”; in data set [6], “Non-Toxic”. The Activity in data set [8] was 100%; in data set [12], 30%. For the same molecule, the figures for the PC50 in data set [1], in data set [2] and in data set [3] were 4.6 µM, 2.2 µM and 9.4 µM, respectively. The outcome in data set [7], in [9], in [10], in data set [11], in data set [15] and in data set [17] was Active. Besides, the inhibition result in data set [13] and in data set [16] was “Active” throughout. The same molecule displayed an inhibition at 25 µM in [14] of 100%.

Turning to `CC(C)=CCOc1c2ccoc2cc2oc(=O)ccc12` [ISOIMPERATORIN], the PC50 in [1] turned out to be 41.2 µM; in data set [2], 37.2 µM; in data set [3], 41.7 µM. The Activity result in data set [4], in [5] and in data set [6] was “Non-Toxic” throughout.

In the case of `CC(C)(O)[C@H](O)COc1c2ccoc2cc2oc(=O)ccc12` [OXYPEUCEDANIN HYDRATE], the PC50 in data set [1] amounted to 41.2 µM; in data set [2], 79.4 µM; in data set [3] it was 89.7 µM. Further, the Activity result in data set [4], in [5] and in [6] was “Non-Toxic” each time.

For the molecule `CC1(C)O[C@H]1COc1c2ccoc2cc2oc(=O)ccc12` [OXYPEUCEDANIN], the results for the PC50 in [1], in data set [2] and in data set [3] were 76.5 µM, 38 µM and 74.6 µM, respectively. Besides, the Activity entry in data set [4], in data set [5] and in data set [6] was “Non-Toxic” in each case.

In the case of `O=c1ccc2ccc(O)cc2o1` [UMBELLIFERONE], the PC50 in data set [1], in data set [2] and in data set [3] was over 100 µM each time. Moreover, the Activity entry in data set [4], in data set [5] and in [6] was “Non-Toxic” each time.
